Screening results: PubChem BioAssay, several laboratories
Compounds with a hit are over-represented: about 4.6% of the library has one in this group of screens.
Hck Nef HTS = inhibitors of Nef-activated human Hck kinase, primary screen, biochemical, Z-Lyte FRET, 384-well, Hck-YEEI; Recombinant Hck-YEEI plus Nef, Z-Lyte FRET kinase assay; hit rate 0.68% among 220,000; inhibition, % at 20 µM; Tyrosine-protein kinase HCK (Homo sapiens), P08631;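 active means Hck-Nef kinase inhibition above about 50%, limit read from the data; inactive means inhibition below that limit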
Target sequence (P08631 whole entry, looked up): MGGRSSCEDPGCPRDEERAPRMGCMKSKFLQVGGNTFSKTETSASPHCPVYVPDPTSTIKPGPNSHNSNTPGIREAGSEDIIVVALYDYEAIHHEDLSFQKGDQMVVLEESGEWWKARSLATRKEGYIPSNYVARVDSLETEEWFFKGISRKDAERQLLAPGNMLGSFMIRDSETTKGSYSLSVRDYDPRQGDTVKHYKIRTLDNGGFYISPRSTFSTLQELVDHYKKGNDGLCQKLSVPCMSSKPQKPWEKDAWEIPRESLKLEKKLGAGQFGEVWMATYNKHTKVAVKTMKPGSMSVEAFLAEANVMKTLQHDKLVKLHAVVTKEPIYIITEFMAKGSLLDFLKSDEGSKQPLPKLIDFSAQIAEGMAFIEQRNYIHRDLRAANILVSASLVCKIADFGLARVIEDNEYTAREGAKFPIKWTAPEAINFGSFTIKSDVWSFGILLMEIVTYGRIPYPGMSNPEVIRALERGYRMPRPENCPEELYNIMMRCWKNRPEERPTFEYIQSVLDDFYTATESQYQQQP
Arbovirus anti = antivirals against arbovirus infection, primary screen, cell-based, full library, 10K replicate subset. arbovirus infection cell-based antiviral screen. inhibition, % at 10 µM. hit rate 0.37% among 200,000. AID 1251, 2008; in the data active means inhibition above about 30%
p47phox inh = p47phox/p22phox peptide binding inhibitors, primary screen, biochemical, uHTS, NADPH oxidase regulatory subunit | fluorescence polarization, 2 h | inhibition, % at 24.7 µM | hit rate 0.53% among 220,000 | Neutrophil cytosol factor 1 (Homo sapiens), P14598;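 active means inhibition above about 30%, limit read from the data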
WT yeast gro inh = growth inhibition of WT strain, primary screen, mitochondrial fusion inhibitor project, WT and mutant strains, chemical genetic; hit rate 2.1% among 190,000; inhibition, % at 10 µM; mitochondrial fusion phenotypic screen; in the data active means inhibition above about 58%; tested in S. cerevisiae
RAM network inh = inhibitors of the yeast RAM network, primary screen, dse1pr::URA3 reporter, 5-FOA selection; S. cerevisiae dse1pr::URA3 reporter, 5-FOA growth OD615, 2 d; analog-sensitive cbk1-as2 kinase mutant strain; inhibition, % at 50 µM; hit rate 1.8% among 190,000;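 active means inhibition above a set limit, 3 SD over mean compound inhibition, cut at about 8.4% in these data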;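 further: inhibition rescues growth on 5-FOA so higher OD means more RAM inhibition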
Calb biofilm kill = clotrimazole potentiators killing C. albicans biofilm, primary screen, 4-compound mixtures; AID 1242, 2008; C. albicans biofilm persisters + clotrimazole, fluorescence viability; primary screen in compound mixtures of four per well; inhibition, % at 7.6 µM; hit rate 0.02% among 120,000;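 active means inhibition above 30.3% in the primary screen of four-compound pools, then above 30% when the compound was retested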;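 further: compounds exposed to preformed 24 h biofilms for 48 h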
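Assay system: C. albicans biofilms / Medium: RPMI/MOPS medium, pH 7.0 / Schedule: biofilm formation 24 h, compound exposure 48 h, 37 °C / Measured by: Alamar Blue fluorescence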
A number is an active result; n = inactive; x = not tested or not shown; + = active, no number.

SMILES	Hck Nef HTS	Arbovirus anti	p47phox inh	WT yeast gro inh	RAM network inh	Calb biofilm kill
CN(C)/C=N/c1c(C#N)cnn1-c1ccc(C(F)(F)F)cn1	n	n	155	n	n	x
CCn1cc(C(=O)N2CCN(c3ccccn3)CC2)c(=O)c2cc(S(=O)(=O)N(C)C3CCCCC3)ccc21	n	n	n	n	n	n
c1ccc(-c2nnc3sc(-c4ccncc4)nn23)cc1	n	n	n	n	n	x
Cc1ccc(NC(=O)CCC(=O)NNC(=O)/C=C/C(=O)O)c(C)c1	n	n	n	n	n	n
CC1=Nc2ccccc2/C1=C/c1sc(=S)n(-c2cccc(C(=O)O)c2)c1O	n	n	n	n	10.0	n
COc1cc(-c2nnc(SCC(=O)OC3CCCCC3)o2)cc(OC)c1OC	n	n	n	n	9.0	x
O=C(NC1=C(Nc2ccc(Cl)cc2)C(=O)c2ccccc2C1=O)c1ccccc1	n	n	n	79	n	n
O=C(c1cccnc1Cl)N(Cc1ccccc1)Cc1ccccc1	n	n	n	n	n	n
COc1ccc(C2CC(c3ccccc3)=NN2c2ccc(S(N)(=O)=O)cc2)cc1 (stereo not given)	107.9	n	n	65.8	9.3	n
CN1CCCN(c2ncnc3scc(-c4ccc(F)cc4)c23)CC1	n	n	n	n	n	n
C/C=C(/C)C(=O)Nc1cccc(C2=NOC3(C2)C[C@@H](C(N)=O)N(C(=O)CCCCC)C3)c1 (stereo not given in full)	n	x	n	x	x	n
COc1ccc(OC)c(/C=N/NC(=O)c2cc(-c3ccc(C)o3)nc3ccccc23)c1	n	n	+	n	n	n
CC(C)c1ccc(NC(=S)NCc2ccc3c(c2)OCO3)cc1	n	n	n	67.0	n	n
O=C(OCC(=O)N1CCN(C(=O)c2ccco2)CC1)c1cn(-c2ccccc2)nc1-c1ccccc1	n	n	n	80.2	n	x
CCOC(=O)C1=CN(c2cccc(F)c2)C=C(C(=O)OCC)C1c1cc(OC)c(O)c([N+](=O)[O-])c1	n	n	n	88	n	x
CC1C/C(=C/c2ccco2)C(=O)/C(=C/c2ccco2)C1 (stereo not given)	67	n	n	n	n	n
CCc1cc(OCCCCNCc2ccccc2)ccc1Cl	n	n	n	n	n	n
S=C(NCc1ccccc1)N1CCN(c2cccc(Cl)c2)CC1	n	n	n	70	8.5	n
Cc1ccc(-n2cc(CN3CCN(C(=O)c4ncn[nH]4)CC3)c(-c3ccc(F)cc3)n2)cc1	n	x	n	x	x	n
O=C(Nc1ccc2snnc2c1)Nc1cccc2ccccc12	n	n	n	89	n	x
CC1CCc2c(sc(NC(=O)CSc3ncn[nH]3)c2C#N)C1 (stereo not given)	n	x	n	x	x	n
S=C1NC2(CCCCC2)Cc2ccccc21	n	n	n	69	n	n
CC1(C(=O)OCC(=O)Nc2ccc3ccccc3c2)CC1(Cl)Cl (stereo not given)	n	n	n	66	n	n
C(=C\c1ccccn1)/c1ccccn1	n	x	n	x	x	n
O=C(Nc1nc(-c2cc(Cl)sc2Cl)cs1)c1cccs1	n	n	n	74	n	x
SMILES	Hck Nef HTS	Arbovirus anti	p47phox inh	WT yeast gro inh	RAM network inh	Calb biofilm kill
CC(SC#N)C(=O)C12CC3CC(CC(C3)C1)C2 (stereo not given)	n	n	n	n	n	n
CCOC(=O)Nc1cccc(OCC(=O)Nc2ccccc2OCC)c1	n	n	n	n	9.6	x
CCc1c(C)nc(SCC(N)=O)c(C#N)c1C	n	n	n	x	n	x
CC(CNC(=O)c1ccc(C(C)(C)C)cc1)CN(C)C (stereo not given)	n	n	n	n	n	n
O=C(CSCC(=O)N1CCCCC1)Nc1nc(-c2ccc(Cl)s2)cs1	n	n	n	72	n	x
C=CCNC(=S)NCCCCC1NC(=S)N(CC=C)C1=O (stereo not given)	n	n	n	n	n	n
Cc1ccc(Nc2nc(N)nc(CN3CCc4ccccc4C3)n2)cc1	n	n	77.1	n	n	x
Cc1ccc(Nc2nc(N)nc(CSc3nc4ccccc4s3)n2)cc1	n	n	n	86.3	9.8	x
CCCCCCCCNC(=O)/C(C#N)=C/c1ccc2c(c1)OCCO2	n	n	n	n	9.4	n
Oc1cc(-c2ccccc2)c2ccccc2c1	n	n	n	n	n	n
COc1ccc(C2CC(C)(c3ccc(OC)cc3OC)Nc3ccccc3N2)c(OC)c1 (stereo not given)	n	n	n	72	n	n
Cc1cc(C)c2sc(N(CCCN(C)C)C(=O)COc3ccc(Cl)cc3)nc2c1	n	n	n	88.8	n	n
CC(C)n1c(CSCc2ccc(Cl)cc2Cl)n[nH]c1=S	n	n	n	64.8	n	n
Cc1ccc(NS(C)(=O)=O)c(C(=O)c2ccccc2)c1	n	n	n	n	n	x
CCCCNC(=S)N1CCN(c2ccccc2Cl)CC1	n	n	n	66	n	n
Cc1ccc(NC(=O)COC(=O)Cn2cnc3c2c(=O)n(C)c(=O)n3C)cc1Cl	n	n	n	n	n	n
CC1CC1C(=O)Nc1nc(-c2ccc(Cl)s2)cs1 (stereo not given)	n	44	n	n	n	n
CO/N=C/NC(=O)NOCc1ncc(C(F)(F)F)cc1Cl	n	n	n	n	n	x
O=C(Nc1ccc(Cl)cc1)c1csc(-c2ccccc2)n1	n	n	n	n	9.7	x
N=c1c2c(n(Cc3ccc(F)cc3)c3c1CCC3)CCC2	n	n	n	66	n	x
CCN(CC)Cc1c(O)c(Cl)cc2c(C)c(C)c(=O)oc12	77	n	n	n	n	x
CC(C)(C)c1[nH]nc2c1C(Cc1ccccc1)C(C#N)=C(N)O2 (stereo not given)	n	n	n	n	n	x
COc1ccc2nc(SCC(=O)c3ccco3)[nH]c2c1	n	n	n	n	n	x
CCCCCOC(=O)CSc1nnc(-c2cc(OC)c(OC)c(OC)c2)o1	n	n	31.1	n	n	x
C=C(C)CSc1cc(C)c(C#N)c2nc3ccccc3n12	n	n	n	n	n	n
COc1ccccc1OCCNc1cc(N2CCCCC2)ccc1[N+](=O)[O-]	n	n	n	n	11.0	n
CCC(=O)N(CCC(c1ccc(C)cc1)c1ccco1)Cc1ccco1 (stereo not given)	n	x	n	x	x	n
COc1ccc(CC(=O)c2ccc(OC)c(OC)c2C)cc1OC	n	n	n	n	n	n
